For one data set, the target named is Histone deacetylase 1 (Homo sapiens, UniProt Q13547). The data set is described as follows: Inhibition of recombinant C-terminal His/FLAG-tagged HDAC1 (unknown origin) expressed in baculovirus infected Sf9 insect cells using Ac-peptide as substrate preincubated for 15 mins followed by substrate addition and measured after 1 hr.
Data set [1] is filed under the species Homo sapiens. Briefly: Selectivity ratio, ratio of IC50 for recombinant human PIK3CB to recombinant human His-tagged PIK3CD/PIK3R1 expressed in baculovirus expression system.
The species entered for data set [2] is Homo sapiens. The data set is described as follows: Selectivity ratio, ratio of IC50 for recombinant human His-tagged PIK3CG expressed in baculovirus expression system to recombinant human His-tagged PIK3CD/PIK3R1 expressed in baculovirus expression system.
The species entered for data set [3] is Homo sapiens. The data set is described as follows: Selectivity ratio, ratio of IC50 for recombinant human N-terminal FLAG-tagged mTOR (1362 to end amino acids) to IC50 for recombinant human His-tagged PIK3CD/PIK3R1 expressed in baculovirus expression system.
The species named for data set [4] is Homo sapiens. Briefly: Inhibition of HDAC/PI3K in human HCT116 cells assessed as increase in cleaved caspase-3 level at 0.02 to 0.5 uM after 16 hrs by Western blot analysis. The format is cell-based. In a few lines: (§1)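 Immunoblot of HCT116 lysates (RIPA). 40 μg protein per lane on 10−12% SDS-PAGE, transferred to nitrocellulose, blocked 0.5 h in 5% milk/TBST. Primary antibodies 1:1000 overnight at 4 °C, secondary 1:1000 for 1 h, bands visualized by enhanced ECL.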

Data set [5] is described as follows: Selectivity index, ratio of IC50 for human PBMC cells to IC50 for human HCT116 cells. The note with it: PBMC cells and HCT116 cells, read-out: Ratio IC50. The format is toxicity. In a few lines:
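Ratio of IC50s from the MTT assay: PBMC or LO2 cells versus HCT116. Cells seeded at 2000/well, attached overnight at 37 °C, treated 96 h, MTT 4 h, formazan dissolved in DMSO, A570.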

Data set [6] in a line: Drug metabolism in rat bile assessed as glucuronide metabolite formation at 0.74 mg/kg, iv after 1 hr by LC/MS/MS analysis. The format is ADME, organism-based. The note with it: in vivo.
For data set [7], the target named is Dual specificity tyrosine-phosphorylation-regulated kinase 1B (Homo sapiens) (UniProt Q9Y463). Briefly: Binding affinity to wild-type human full length DYRK1B (M1 to S629 residues) expressed in bacterial expression system assessed as residual binding level at 1 uM by Kinomescan method relative to control. The gist of the method: (§2)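 Kinomescan binding screen at 1 μM across 97 kinases.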
Dual specificity tyrosine-phosphorylation-regulated kinase 1B (Homo sapiens), sequence (Q9Y463 whole entry, looked up, the tested form may be a part): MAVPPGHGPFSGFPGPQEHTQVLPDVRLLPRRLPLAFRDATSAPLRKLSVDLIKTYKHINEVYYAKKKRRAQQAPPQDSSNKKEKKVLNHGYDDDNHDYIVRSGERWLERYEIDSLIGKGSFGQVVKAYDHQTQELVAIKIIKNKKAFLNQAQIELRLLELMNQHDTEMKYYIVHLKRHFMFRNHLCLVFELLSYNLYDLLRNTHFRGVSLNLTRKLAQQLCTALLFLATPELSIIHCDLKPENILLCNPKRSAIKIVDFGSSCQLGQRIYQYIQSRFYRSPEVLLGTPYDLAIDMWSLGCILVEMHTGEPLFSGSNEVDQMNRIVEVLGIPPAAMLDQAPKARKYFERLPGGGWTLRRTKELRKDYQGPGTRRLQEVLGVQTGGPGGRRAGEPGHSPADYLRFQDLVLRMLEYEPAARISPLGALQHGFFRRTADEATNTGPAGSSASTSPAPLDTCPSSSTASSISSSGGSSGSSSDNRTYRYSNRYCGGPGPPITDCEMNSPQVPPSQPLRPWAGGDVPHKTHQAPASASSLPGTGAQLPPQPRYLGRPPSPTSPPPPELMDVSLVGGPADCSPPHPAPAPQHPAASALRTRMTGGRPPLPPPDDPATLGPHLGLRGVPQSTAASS

For data set [8], the target named is Phosphatidylinositol 4-phosphate 3-kinase C2 domain-containing subunit beta (Homo sapiens) (UniProt O00750). Briefly: Binding affinity to wild-type human […] length PIK3C2B (M1 to L1634 residues) expressed in mammalian expression system assessed as residual binding level at 1 uM by Kinomescan method relative to control. The gist of the method:
as §2

Data set [9] is filed under the species Homo sapiens. The data set is described as follows: Inhibition of HDAC/PI3K in human HCT116 cells assessed as increase in cleaved PARP level at 0.5 to 5 uM after 16 hrs by Western blot analysis. The format is cell-based. In a few lines: as §1
Data set [10] can be described thus: Terminal half life in ICR mouse at 3 mg/kg, iv measured after 0.033 to 24 hrs by LC/MS/MS analysis. Particulars: in vivo, read-out: beta t1/2 (converted). The format is ADME, organism-based. The gist of the method: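 Male-unspecified ICR mice, 3 per group iv (3 mg/kg in 10% DMSO/saline) and 5 per group po (30 mg/kg in 0.5% cmc/0.3% Tween 80). Blood sampled 0.033 (iv) or 0.083 (po) to 24 h. Plasma extracted with acetonitrile, analysed by LC/MS/MS; noncompartmental analysis.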

Data set [11] can be described thus: Half life in mouse liver microsomes preincubated for 5 mins followed by NADPH addition by LC/MS analysis. The format is ADME, Microsome. In a few lines:
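Mouse liver microsomes (0.5 mg/mL protein) with compound preincubated 5 min at 37 °C, started with NADPH; quenched with acetonitrile at time points; LC/MS. T1/2 = 0.693/K from ln(concentration) vs time; Clint scaled with factor 3937.5.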

A short description of data set [12]: Toxicity in athymic nude BALB/c mouse xenografted with human HCT116 cells assessed as reduction in body weight at 100 to 150 mpk, po measured 2 times every week. The note with it: in vivo. The format is organism-based.
Data set [13] in a line: Drug level in tumor of human HCT116 cells xenografted in athymic nude BALB/c mouse at 100 mpk, po by LC/MS/MS analysis. The format is ADME, organism-based, Neoplasm. The note with it: in vivo, 100 mg/kg. In a few lines:
(§3)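 HCT116 xenografted nude mice given daily oral doses; tumor tissue sampled 1 h after final dose and compound level measured (ng/g).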

Data set [14] in a line: Drug level in tumor of human HCT116 cells xenografted in athymic nude BALB/c mouse at 150 mpk, po by LC/MS/MS analysis. The note with it: in vivo, 150 mg/kg. The format is ADME, organism-based, Neoplasm. The gist of the method:
as §3

For data set [15], the system named is Mus musculus. Briefly: In vivo inhibition of PI3K/HDAC in tumor of human HCT116 cells xenografted in athymic nude BALB/c mouse assessed as reduction in phosphorylated Ki67 expression by DAB staining based immunohistochemistry method. The format is functional, organism-based. The gist of the method: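 HCT116 xenograft tumors from treated and vehicle mice stained immunohistochemically for Ki67, acetyl-H3 and p-AKT(S473) (200×); integrated optical density quantified; mean ± SEM, n = 5−7, one-way ANOVA versus vehicle.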

Data set [16] is described as follows: Toxicity in athymic nude BALB/c mouse xenografted with human HGC27 cells assessed as reduction in body weight at 30 mpk, ip measured 2 times every week relative to control. Particulars: in vivo, 30 mg/kg. Details: scale not given: the % may be the effect or the level left. The format is organism-based.
Data set [17] in a line: Drug level in BALB/c mouse plasma xenografted with human HGC27 cells at 100 mg/kg, po measured 0.5 hrs post last dose. The format is ADME, organism-based. In a few lines:
(§4)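 HGC-27 xenografted nude mice dosed po (0.5% cmc/Tween 80) or ip (saline); at end of treatment, 0.5 h after final dose, plasma and tumor tissue collected and compound concentration measured (ng/mL plasma, ng/g tumor).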

Data set [18] is described as follows: Drug level in BALB/c mouse plasma xenografted with human HGC27 cells at 200 mg/kg, po measured 0.5 hrs post last dose. The format is ADME, organism-based. The gist of the method:
as §4

A short description of data set [19]: Drug level in tumor of human HGC27 cells xenografted in BALB/c mouse at 200 mg/kg, po measured 0.5 hrs post last dose. The format is ADME, organism-based, Neoplasm. The note with it: read-out: Drug uptake. In a few lines:
as §4

Data set [20] can be described thus: Drug level in tumor of human HGC27 cells xenografted in BALB/c mouse at 30 mg/kg, ip measured 0.5 hrs post last dose. The note with it: read-out: Drug uptake. The format is ADME, organism-based, Neoplasm. The gist of the method:
as §4

Data set [21] has as its system Mus musculus. Briefly: In vivo inhibition of PI3K in tumor of human HGC27 cells xenografted in athymic nude BALB/c mouse assessed as reduction in phosphorylated AKT expression at S473 residue by DAB staining based immunohistochemistry method. The format is functional, organism-based. The gist of the method:
(§5)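 HGC-27 xenograft tumors from treated and vehicle mice immunostained for Ki67, Ac-H3 and p-AKT(S473) (200×); integrated optical density analysed; mean ± SEM, n = 5−7, one-way ANOVA versus vehicle.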

For data set [22], the system named is Mus musculus. Briefly: In vivo inhibition of HDAC in tumor of human HGC27 cells xenografted in athymic nude BALB/c mouse assessed as increase in acetylated histone-H3 expression by DAB staining based immunohistochemistry method. The format is functional, organism-based. In a few lines: as §5
In data set [23] the test system is Mus musculus. Briefly: In vivo inhibition of PI3K/HDAC in tumor of human HGC27 cells xenografted in athymic nude BALB/c mouse assessed as reduction in phosphorylated Ki67 expression by DAB staining based immunohistochemistry method. The format is functional, organism-based. In a few lines:
as §5

Data set [24] in a line: Drug metabolism in rat bile assessed as hydrolyzed metabolite formation at 0.74 mg/kg, iv after 1 hr by LC/MS/MS analysis. The note with it: in vivo. The format is ADME, organism-based.

The structures appear in SMILES notation. Activity calls are given as the source filed them. The calls are words filed in the database; no cut-off is given here.

Phosphatidylinositol 4-phosphate 3-kinase C2 domain-containing subunit beta (Homo sapiens), sequence (O00750 whole entry, the tested form may be a part): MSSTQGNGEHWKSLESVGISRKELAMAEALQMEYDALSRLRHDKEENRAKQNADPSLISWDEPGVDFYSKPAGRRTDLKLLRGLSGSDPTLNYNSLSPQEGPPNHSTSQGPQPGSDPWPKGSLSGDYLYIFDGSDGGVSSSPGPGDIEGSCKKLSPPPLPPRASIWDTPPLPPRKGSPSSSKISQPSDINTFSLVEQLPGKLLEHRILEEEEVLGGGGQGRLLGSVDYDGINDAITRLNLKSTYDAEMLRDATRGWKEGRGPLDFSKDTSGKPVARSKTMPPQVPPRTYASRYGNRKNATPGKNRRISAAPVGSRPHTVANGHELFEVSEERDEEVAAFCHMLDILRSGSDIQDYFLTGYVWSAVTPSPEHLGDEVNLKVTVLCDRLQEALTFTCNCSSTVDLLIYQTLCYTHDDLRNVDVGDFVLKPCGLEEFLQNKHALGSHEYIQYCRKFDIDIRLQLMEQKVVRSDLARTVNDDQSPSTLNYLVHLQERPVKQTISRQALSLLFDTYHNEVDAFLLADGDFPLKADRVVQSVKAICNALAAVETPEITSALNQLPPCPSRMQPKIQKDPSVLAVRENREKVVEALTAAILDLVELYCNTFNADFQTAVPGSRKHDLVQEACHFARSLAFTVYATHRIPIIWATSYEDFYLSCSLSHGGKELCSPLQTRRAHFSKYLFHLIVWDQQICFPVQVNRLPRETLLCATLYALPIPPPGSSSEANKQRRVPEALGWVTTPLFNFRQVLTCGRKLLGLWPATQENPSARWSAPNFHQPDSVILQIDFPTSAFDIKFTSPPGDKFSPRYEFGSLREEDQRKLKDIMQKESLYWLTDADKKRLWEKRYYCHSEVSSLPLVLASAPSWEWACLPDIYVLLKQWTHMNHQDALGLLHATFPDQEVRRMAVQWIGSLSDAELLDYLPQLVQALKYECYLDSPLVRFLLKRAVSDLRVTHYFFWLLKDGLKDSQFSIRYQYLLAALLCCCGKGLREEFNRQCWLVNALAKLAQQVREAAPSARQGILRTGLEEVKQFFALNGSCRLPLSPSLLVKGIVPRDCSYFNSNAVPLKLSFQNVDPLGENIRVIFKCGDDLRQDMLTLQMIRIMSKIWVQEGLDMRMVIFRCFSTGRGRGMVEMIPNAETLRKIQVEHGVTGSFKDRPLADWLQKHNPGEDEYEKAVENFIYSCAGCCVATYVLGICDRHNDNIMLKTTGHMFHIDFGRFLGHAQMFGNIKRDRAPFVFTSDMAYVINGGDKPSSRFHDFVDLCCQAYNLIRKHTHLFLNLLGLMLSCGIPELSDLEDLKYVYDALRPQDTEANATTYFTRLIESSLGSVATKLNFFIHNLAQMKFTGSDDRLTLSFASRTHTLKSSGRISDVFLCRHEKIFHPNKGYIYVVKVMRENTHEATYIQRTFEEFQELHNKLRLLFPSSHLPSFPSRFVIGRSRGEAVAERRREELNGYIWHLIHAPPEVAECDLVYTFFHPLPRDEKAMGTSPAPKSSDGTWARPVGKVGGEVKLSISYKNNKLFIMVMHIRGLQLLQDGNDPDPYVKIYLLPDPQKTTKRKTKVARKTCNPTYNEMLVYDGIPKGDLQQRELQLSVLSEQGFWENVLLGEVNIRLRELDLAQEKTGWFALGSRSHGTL
Histone deacetylase 1, sequence (Q13547 whole entry): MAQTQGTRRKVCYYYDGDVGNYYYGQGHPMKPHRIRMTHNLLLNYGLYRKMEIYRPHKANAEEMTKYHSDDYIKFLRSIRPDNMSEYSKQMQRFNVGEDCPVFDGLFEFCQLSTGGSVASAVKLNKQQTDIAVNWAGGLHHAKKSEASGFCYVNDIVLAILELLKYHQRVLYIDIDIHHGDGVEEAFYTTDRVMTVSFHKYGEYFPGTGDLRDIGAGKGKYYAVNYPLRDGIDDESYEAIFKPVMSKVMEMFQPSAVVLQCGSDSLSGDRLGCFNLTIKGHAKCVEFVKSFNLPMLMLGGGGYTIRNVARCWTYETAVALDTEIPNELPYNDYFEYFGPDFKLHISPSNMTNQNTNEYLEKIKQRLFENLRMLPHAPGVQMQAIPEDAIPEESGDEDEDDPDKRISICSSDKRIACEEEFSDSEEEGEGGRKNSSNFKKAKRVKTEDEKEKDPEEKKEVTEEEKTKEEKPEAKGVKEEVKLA

As for `COc1ccc(-c2cc(OCCN(C)c3ncc(C(=O)NO)cn3)c3ncnc(C)c3c2)cn1`, the IC50 on Histone deacetylase 1 stood at 1.3 nM. In addition, the Ratio IC50 in the data set listed under Homo sapiens [1] was more than 5; in the data set filed under Homo sapiens [2], more than 5; in the data set listed under Homo sapiens [3], more than 27. The inhibition result in the data set listed under Homo sapiens [4] is “Active”. The selectivity ratio in data set [5] is 8240.
On to `COc1ncc(-c2cc(OCCCCCCC(=O)NO)c3ncnc(C)c3c2)cc1F`, for which the Drug metabolism entry in data set [6] and in data set [24] was “Metabolite_Detected” each time. The Activity was 29% in data set [7], 27% in [8], “Toxic” in data set [12] and 20% in data set [16]. For the same molecule, the inhibition entry in the data set listed under Homo sapiens [9], with Mus musculus [21], in the data set on Mus musculus [22] and with Mus musculus [23] was “Active” each time. Also, the half-life in [10] was 19.8 min; in [11], 24.6 min. Besides, the Drug uptake in data set [13] was found to be 72.7 ng/g; in data set [14] it was 74.8 ng/g. Also, the inhibition result with Mus musculus [15] was “Dose-dependent effect”. Moreover, the concentration at 0.5 h in data set [17] stood at 0.179 µg/mL; in [18], 0.232 µg/mL; in data set [19], 105 ng/g; in data set [20] it was 370 ng/g.
